Where “and” joins values, the source holds several entries; their conditions need not be identical. Equal entries are not always repeated.
Experiments:
Cytotoxicity = type: cell-based; conditions: human, Caco-2 cells
Summary of the method: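 Caco-2 cells grown 24 h in EMEM + 10% FBS, 37 °C, 5% CO2. Test compound (10 ng/ml–100 μg/ml, in EMEM with 0.5% DMSO) applied for 24 h. MTT (5 mg/ml stock) added for 4 h, formazan dissolved in 4 mM HCl/0.1% Nonidet P-40 in isopropanol. A590 read, 620 nm reference. Viability relative to untreated wells; CC50 from curve fit.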

[1] = test system: G. duodenalis trophozoite stage; assay: In vitro antigiardial assay; type: cell-based; conditions: Giardia duodenalis, 48 h, G. duodenalis trophozoites
Summary of the method: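 Log-phase trophozoites grown in modified TYI-S-33 at 37 °C, harvested by chilling on ice, counted. DMSO stocks diluted two-fold serially; 2 × 10^5 trophozoites/well; metronidazole positive control. Incubated 48 h at 37 °C, anaerobic. BacTiter-Glo added, 20 min at 37 °C, luminescence read. Survival = medium-blank-corrected signal vs untreated; triplicates. SI = Caco-2 CC50 / IC50.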

3D7 parasite line = conditions: ref Whittell et al., 2011; cited from earlier work

Row | Structure (SMILES) | CC50 at 24 h (Cytotoxicity) | IC50 [1] | IC50 (3D7 parasite line) [nM]
1 | Cc1ncc([N+](=O)[O-])n1CCO [Metronidazole, metronidazole] | > 100 µg/mL and > 100 µM | 2.01 µg/mL and 11.7 µM | –
2 | Cn1cc2c3ccccc3nc-2c2ccccc21 [isocryptolepine, Isocryptolepine] | – | – | 665

Reference: PMC11377146 (International Journal for Parasitology: Drugs and Drug …, 2024)
